From ChEMBL document CHEMBL5131497, “Design, Synthesis, and Characterization of TNP-2198, a Dual-Targeted Rifamycin-Nitroimidazole Conjugate with Potent Activity against Microaerophilic and Anaerobic Bacterial Pathogens” (J Med Chem, 2022)
In brackets after ≈: the same amount, converted by molar mass.

Legend:
Helicobacter pylori [1] = experiment: Antibacterial activity against Helicobacter pylori infected in C57/BL6 mouse assessed as bacterial load in stomach at 10 mg/kg administered twice daily via oral gavage starting from 7 days post inoculation and administered for 7 days (reference value: 5.25 log10CFU); format: functional; details: time 7 day
Clostridioides difficile [2] = experiment: Antibacterial activity against Clostridioides difficile CB1921 ATCC BAA1382 at 1:1 compound to rifampicin molar ratio measured after 3 days in presence of rifampicin; format: functional; details: CB1921 ATCC BAA1382, 72 h, time 3 day
Clostridioides difficile [3] = experiment: Antibacterial activity against fluoroquinolone-resistant Clostridioides difficile CB1941 harboring gyrAD71Y/T82A mutant at 1:1 compound to rifampicin molar ratio measured after 3 days in presence of rifampicin; format: functional; details: CB1941, 72 h, time 3 day
Helicobacter pylori [4] = experiment: Antibacterial activity against metronidazole-resistant Helicobacter pylori CB1573 harboring rdxAR16S mutant at 1:1 compound to rifabutin molar ratio measured after 5 days in presence of rifabutin by agar dilution method; format: functional; details: CB1573, 120 h, time 5 day
How it was run: (§1)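 Agar dilution per CLSI. Wild-type ATCC 700392 (CB1531) and its derivatives carry defined resistance determinants. Drugs, alone or in 1:1 molar mixtures, were diluted 2-fold from 100× stocks into Mueller–Hinton agar with aged (≥2 weeks) sheep blood (5% v/v). MIC read after 5 days at 35 °C under microaerobic conditions from a campylobacter gas-generating system.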

Syrian golden hamster = experiment: Antibacterial activity against Clostridioides difficile UNT-103-1 infected in Syrian hamster assessed as mortality at 100 mg/kg, po administered once a daily for 5 days after 18 hrs post 10 mg/kg clindamycin treatment and measured upto 21 days; format: functional, Mesocricetus auratus; details: time <= 21 day
How it was run: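 Male Golden Syrian hamsters (80-90 g), housed singly, were gavaged with C. difficile UNT103-1 grown in sporulation medium broth and diluted to OD600 1 in prereduced broth. […] From 18 h later, drug or vehicle was given by oral gavage once daily for 5 days. Survival was recorded through day 21.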

Clostridioides difficile [5] = experiment: Antibacterial activity against rifampicin/fluoroquinolone-resistant Clostridioides difficile CB1942 harboring rpoBQ489K/gyrAD71Y/T82A mutant at 1:1 compound to rifampicin molar ratio measured after 3 days in presence of rifampicin; format: functional; details: CB1942, 72 h, time 3 day
Gardnerella vaginalis [6] = experiment: Antibacterial activity against Gardnerella vaginalis clinical isolate USA; format: functional
Gardnerella vaginalis [7] = experiment: Antibacterial activity against Gardnerella vaginalis clinical isolate China; format: functional
Helicobacter pylori [8] = experiment: Antibacterial activity against Helicobacter pylori clinical isolate USA; format: functional
Gardnerella vaginalis [9] = experiment: Antibacterial activity against Gardnerella vaginalis ATCC 14018; format: functional
Bacteroides uniformis = experiment: Antibacterial activity against Bacteroides uniformis MMX 1277; format: functional
Bacteroides fragilis = experiment: Antibacterial activity against metronidazole-resistant Bacteroides fragilis MMX 3387; format: functional
Gardnerella vaginalis [10] = experiment: Antibacterial activity against Gardnerella vaginalis ATCC 49145; format: functional
Helicobacter pylori [11] = experiment: Antibacterial activity against rifampicin-resistant Helicobacter pylori CB1902 harboring rpoBV149F mutant at 1:1 compound to rifampicin molar ratio measured after 5 days in presence of rifampicin by agar dilution method; format: functional; details: CB1902, 120 h, time 5 day; how it was run: as §1
Peptostreptococcus sp. = experiment: Antibacterial activity against Peptostreptococcus magnus ATCC 14956; format: functional
Helicobacter pylori [12] = experiment: Antibacterial activity against Helicobacter pylori ATCC 700392 at 1:1 compound to rifampicin molar ratio measured after 5 days in presence of rifampicin by agar dilution method; format: functional; details: ATCC 700392, 120 h, time 5 day
How it was run: (§2)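 Agar dilution per CLSI: two-fold serial dilutions from 100× stocks in Mueller–Hinton agar with aged (≥2 weeks) sheep blood (5% v/v). Strains were wild-type ATCC 700392 (CB1531) and derived mutants carrying defined resistance determinants. MIC was read after 5 days at 35 °C under microaerobic conditions from a campylobacter gas-generating system. Routine culture was on TSA with 5% sheep blood.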

Helicobacter pylori [13] = experiment: Antibacterial activity against metronidazole/rifampicin-resistant Helicobacter pylori CB1893 harboring rpoBL525I/D530N/rdxAR16S mutant at 1:1 compound to rifampicin molar ratio measured after 5 days in presence of rifampicin by agar dilution method; format: functional; details: CB1893, 120 h, time 5 day
How it was run: (§3)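 Agar dilution MIC per CLSI. Resistant derivatives of wild-type ATCC 700392 carrying defined rpoB/rdxA mutations. Test agent combined 1:1 molar with the partner drug. Agents prepared from 100× stocks and serially 2-fold diluted into Mueller–Hinton agar containing 5% v/v aged (≥2 weeks) sheep blood. Plates incubated 5 days at 35 °C under a microaerobic atmosphere from a gas-generating system.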

Campylobacter gracilis = experiment: Antibacterial activity against Bacteroides gracilis ATCC 33236 MMX 1270; format: functional
Clostridioides difficile [14] = experiment: Antibacterial activity against fluoroquinolone-resistant Clostridioides difficile CB1939 at 1:1 compound to rifampicin molar ratio measured after 3 days in presence of rifampicin; format: functional; details: CB1939, 72 h, time 3 day
Helicobacter pylori [15] = experiment: Antibacterial activity against Helicobacter pylori ATCC 700392 at 1:1 compound to rifabutin molar ratio measured after 5 days in presence of rifabutin by agar dilution method; format: functional; details: ATCC 700392, 120 h, time 5 day
How it was run: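 Agar dilution per CLSI. Wild-type H. pylori ATCC 700392 (CB1531). Drugs prepared from 100× stocks as 2-fold dilutions in Mueller–Hinton agar with aged (≥2 weeks) sheep blood (5% v/v). Combinations were at 1:1 molar ratio. MIC read after 5 days at 35 °C under microaerobic atmosphere from a campylobacter gas-generating system.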

Veillonella parvula = experiment: Antibacterial activity against Veillonella parvula ATCC 17745 MMX 1272; format: functional
Helicobacter pylori [16] = experiment: Antibacterial activity against metronidazole-resistant Helicobacter pylori CB1573 harboring rdxAR16S mutant measured after 5 days by agar dilution method; format: functional; details: CB1573, 120 h, time 5 day; how it was run: as §1
[17] = system: Porphyromonas asaccharolytica; experiment: Antibacterial activity against metronidazole-resistant Prevotella asaccharolytica MMX 3552; format: functional
Fusobacterium nucleatum = experiment: Antibacterial activity against Fusobacterium nucleatum ATCC 10953; format: functional
Helicobacter pylori [18] = experiment: Antibacterial activity against metronidazole/rifampicin-resistant Helicobacter pylori CB1893 harboring rpoBL525I/D530N/rdxAR16S mutant measured after 5 days by agar dilution method; format: functional; details: CB1893, 120 h, time 5 day; how it was run: as §1
Clostridioides difficile [19] = experiment: Antibacterial activity against rifampicin/fluoroquinolone-resistant Clostridioides difficile CB1940 harboring rpoBQ489K/gyrAA118S mutant at 1:1 compound to rifampicin molar ratio measured after 3 days in presence of rifampicin; format: functional; details: CB1940, 72 h, time 3 day
Clostridioides difficile [20] = experiment: Antibacterial activity against rifampicin-resistant Clostridioides difficile CB1934 harboring rpoBQ489K mutant at 1:1 compound to rifampicin molar ratio measured after 3 days in presence of rifampicin; format: functional; details: CB1934, 72 h, time 3 day
Actinomyces naeslundii = experiment: Antibacterial activity against Actinomyces naeslundii ATCC 1210; format: functional
Helicobacter pylori [21] = experiment: Antibacterial activity against metronidazole/rifampicin-resistant Helicobacter pylori CB1771 harboring rpoBL525I/D530N/rdxAE75stop mutant measured after 5 days by agar dilution method; format: functional; details: CB1771, 120 h, time 5 day; how it was run: as §1
Clostridioides difficile [22] = experiment: Antibacterial activity against Clostridioides difficile clinical isolate China; format: functional
Clostridioides difficile [23] = experiment: Antibacterial activity against Clostridioides difficile clinical isolate USA; format: functional
Helicobacter pylori [24] = experiment: Antibacterial activity against rifampicin resistant Helicobacter pylori harboring rpoBL525I/D530N mutant; format: functional
Clostridioides difficile [25] = experiment: Antibacterial activity against rifampicin-resistant Clostridioides difficile harboring rpoBQ489K mutant; format: functional
Helicobacter pylori [26] = experiment: Antibacterial activity against rifampicin-resistant Helicobacter pylori CB1903 harboring rpoBD530V mutant at 1:1 compound to rifabutin molar ratio measured after 5 days in presence of rifabutin by agar dilution method; format: functional; details: CB1903, 120 h, time 5 day; how it was run: as §2
Phocaeicola vulgatus = experiment: Antibacterial activity against metronidazole-resistant Bacteroides vulgatus 3490; format: functional
Fannyhessea vaginae = experiment: Antibacterial activity against Atopobium vaginae BAA-55; format: functional
Clostridium sporogenes = experiment: Antibacterial activity against Clostridium sporogenes ATCC 19404; format: functional
Helicobacter pylori [27] = experiment: Antibacterial activity against Helicobacter pylori clinical isolate China; format: functional
Staphylococcus aureus = experiment: Antibacterial activity against Staphylococcus aureus ATCC 29213; format: functional
Helicobacter pylori [28] = experiment: Antibacterial activity against metronidazole/rifampicin-resistant Helicobacter pylori CB1771 harboring rpoBL525I/D530N/rdxAE75stop mutant at 1:1 compound to rifampicin molar ratio measured after 5 days in presence of rifampicin by agar dilution method; format: functional; details: CB1771, 120 h, time 5 day; how it was run: as §3
Helicobacter pylori [29] = experiment: Antibacterial activity against rifampicin-resistant Helicobacter pylori CB1614 harboring rpoBL525I/D530N at 1:1 compound to rifampicin molar ratio measured after 5 days in presence of rifampicin by agar dilution method; format: functional; details: CB1614, 120 h, time 5 day; how it was run: as §1

For `CC[C@H]1OC(=O)[C@H](C)[C@@H](O[C@H]2C[C@@](C)(OC)[C@@H](O)[C@H](C)O2)[C@H](C)[C@@H](O[C@@H]2O[C@H](C)C[C@H](N(C)C)[C@H]2O)[C@](C)(OC)C[C@@H](C)C(=O)[C@H](C)[C@@H](O)[C@]1(C)O` [CLARITHROMYCIN], which Activity (Helicobacter pylori [1]) is on record?
The Activity was 2.85 log10CFU.

What does the source list for `Cc1ncc([N+](=O)[O-])n1CCO` [METRONIDAZOLE]?
MIC (Clostridioides difficile [2]): ≤ 0.03 µg/mL; MIC (Clostridioides difficile [3]): ≤ 0.03 µg/mL; MIC (Helicobacter pylori [4]): ≤ 2 ng/mL; Activity (Syrian golden hamster): 100%; MIC (Clostridioides difficile [5]): 2 µg/mL; MIC (Gardnerella vaginalis [6]): ≥ 2 µg/mL; MIC90 (Gardnerella vaginalis [6]): 64 µg/mL (≈ 374 µM); MIC (Gardnerella vaginalis [7]): ≥ 16 µg/mL; MIC90 (Gardnerella vaginalis [7]): ≥ 32 µg/mL; MIC90 (Helicobacter pylori [8]): 128 µg/mL (≈ 748 µM); MIC (Gardnerella vaginalis [9]): 4 µg/mL (≈ 23.4 µM); MIC (Bacteroides uniformis): > 256 µg/mL; MIC (Bacteroides fragilis): > 256 µg/mL; MIC (Gardnerella vaginalis [10]): 4 µg/mL (≈ 23.4 µM); MIC (Helicobacter pylori [11]): 8 µg/mL; MIC (Peptostreptococcus sp.): 1 µg/mL (≈ 5.84 µM); MIC (Helicobacter pylori [12]): 0.5 µg/mL; MIC (Helicobacter pylori [13]): > 32 µg/mL; MIC (Campylobacter gracilis): > 256 µg/mL; MIC (Clostridioides difficile [14]): ≤ 0.03 µg/mL; MIC (Helicobacter pylori [15]): ≤ 2 ng/mL; MIC (Veillonella parvula): 2 µg/mL (≈ 11.7 µM); MIC (Helicobacter pylori [16]): 32 µg/mL (≈ 187 µM); MIC [17]: 1 µg/mL (≈ 5.84 µM); MIC (Fusobacterium nucleatum): 0.06 µg/mL (≈ 0.351 µM); MIC (Helicobacter pylori [18]): 32 µg/mL (≈ 187 µM); MIC (Clostridioides difficile [19]): 2 µg/mL; MIC (Clostridioides difficile [20]): 2 µg/mL; MIC (Actinomyces naeslundii): 256 µg/mL (≈ 1500 µM); MIC (Helicobacter pylori [21]): 32 µg/mL (≈ 187 µM); MIC (Clostridioides difficile [22]): ≤ 0.06 µg/mL; MIC90 (Clostridioides difficile [22]): 0.125 µg/mL (≈ 0.73 µM); MIC (Clostridioides difficile [23]): 0.12 µg/mL (≈ 0.701 µM); MIC (Helicobacter pylori [24]): > 32 µg/mL; MIC (Clostridioides difficile [25]): > 8 µg/mL; MIC (Helicobacter pylori [26]): 1 µg/mL; MIC (Phocaeicola vulgatus): 128 µg/mL (≈ 748 µM); MIC (Fannyhessea vaginae): 128 µg/mL (≈ 748 µM); MIC (Clostridium sporogenes): 0.06 µg/mL (≈ 0.351 µM); MIC (Helicobacter pylori [27]): ≥ 0.25 µg/mL; MIC90 (Helicobacter pylori [27]): ≥ 16 µg/mL; MIC (Staphylococcus aureus): > 32 µg/mL; MIC (Helicobacter pylori [28]): > 32 µg/mL; MIC (Helicobacter pylori [29]): 8 µg/mL
